Calls of active or inactive are those of the source. The rule behind the calls is not given here.
How the values were obtained:
[1] = target: Survival motor neuron protein (Homo sapiens) (UniProt Q16637); experiment: Activation of SMN in human fibroblast cells obtained from type 1 SMA patients assessed as protein punctuate bodies per 100 nuclei at 37 to 3000 nM; type: cell-based
In short: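 Type I SMA patient fibroblasts (3813 line) were treated with 37–3000 nM compound for 3 days. Gems were then counted per 100 nuclei.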

[2] = target: T1, Luciferin 4-monooxygenase (Luciola lateralis, UniProt Q01158); experiment: Inhibition of fire fly luciferase; design: species or system Aquatica lateralis; conditions: read-out: IC50
T1 sequence (Q01158 whole entry): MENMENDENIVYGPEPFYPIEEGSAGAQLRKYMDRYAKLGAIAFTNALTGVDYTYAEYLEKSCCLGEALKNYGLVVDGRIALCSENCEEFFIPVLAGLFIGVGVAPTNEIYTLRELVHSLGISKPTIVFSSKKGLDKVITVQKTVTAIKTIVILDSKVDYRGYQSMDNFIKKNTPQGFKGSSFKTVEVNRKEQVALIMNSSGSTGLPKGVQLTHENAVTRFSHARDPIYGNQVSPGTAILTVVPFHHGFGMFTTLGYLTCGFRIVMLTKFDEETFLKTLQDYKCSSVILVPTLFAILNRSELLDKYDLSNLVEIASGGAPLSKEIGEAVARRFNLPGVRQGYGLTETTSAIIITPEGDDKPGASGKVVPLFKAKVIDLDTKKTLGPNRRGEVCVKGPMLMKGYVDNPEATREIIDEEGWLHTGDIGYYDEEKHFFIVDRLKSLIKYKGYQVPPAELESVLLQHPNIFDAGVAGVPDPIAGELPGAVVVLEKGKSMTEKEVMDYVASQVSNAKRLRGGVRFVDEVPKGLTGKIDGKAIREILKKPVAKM

[3] = target: Survival motor neuron protein (Homo sapiens) (UniProt Q16637); experiment: Activation of SMN expressed in HEK293 cells assessed as rate of induction by SMN2-promotor driven luciferase reporter gene assay relative to basal level; type: cell-based; design: concentration or dose not given beside the values
In short: (§1)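 HEK-293 cells stably carrying the SMN2 reporter construct, kept in DMEM with 10% FCS, glutamax, pyruvate, pen/strep and 200 µg/mL hygromycin, and assayed without hygromycin. 2,000 cells/well were plated and adhered overnight at 37 °C, 5% CO2. Compounds were added as a 7-point titration, 50 µM to 25 nM final, in 0.46% DMSO, for 30–36 h. OneGlo luminescence was normalized to 4.5 mM sodium butyrate (100%) and DMSO (0%).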

[4] = target: Survival motor neuron protein (Homo sapiens) (UniProt Q16637); experiment: Activation of SMN expressed in HEK293 cells assessed as concentration required to reach 50% of maximum luciferase signal by SMN2-promotor driven luciferase reporter gene assay; type: cell-based; in short: as §1
Caco-2 [5] = experiment: Apparent permeability from apical side to basolateral side of human Caco2 cells at 10 uM; type: ADME, cell-based; conditions: caco-2, 10 µM
Liver = experiment: Half-life in mouse liver microsome at 1 uM; type: ADME; conditions: microsomes
Caco-2 [6] = experiment: Apparent permeability from basolateral side to apical side of human Caco2 cells at 10 uM; type: ADME, cell-based; conditions: caco-2, 10 µM
[7] = Plasma concentration in Swiss albino mouse at 30 mg/kg, po after 2 hrs; type: ADME, organism-based; design: dose 30 mg/kg, route oral
In short: (§2)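 Male Swiss Albino mice received a single 30 mg/kg oral gavage dose. Compound levels were measured in plasma and brain over time, and PK parameters were derived from the concentration–time data.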

Plasma [8] = experiment: Free plasma concentration in Swiss albino mouse at 30 mg/kg, po after 2 hrs; type: ADME, organism-based; design: dose 30 mg/kg, route oral; conditions: in vivo
Plasma [9] = experiment: Tmax in plasma of Swiss albino mouse at 30 mg/kg, po; type: ADME, organism-based; design: dose 30 mg/kg, route oral; conditions: in vivo; in short: as §2
Brain [10] = experiment: Drug level in Swiss albino mouse brain at 30 mg/kg, po after 2 hrs; type: ADME, organism-based; design: dose 30 mg/kg, route oral; conditions: in vivo; in short: as §2
[11] = Ratio of AUC in brain to AUC in plasma in Swiss albino mouse at 30 mg/kg, po; type: ADME, organism-based; design: dose 30 mg/kg, route oral; conditions: brain and plasma
In short: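 Single oral gavage dose of 30 mg/kg given to male Swiss Albino mice; compound concentrations measured in both plasma and brain, from which brain and plasma exposure parameters were derived; animals observed for behavioural disturbance throughout the study.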

[12] = Plasma concentration in Swiss albino mouse at 30 mg/kg, po after 24 hrs; type: ADME, organism-based; design: dose 30 mg/kg, route oral; in short: as §2
[13] = Plasma concentration in Swiss albino mouse at 30 mg/kg, po after 0.5 hrs; type: ADME, organism-based; design: dose 30 mg/kg, route oral; in short: as §2
Plasma [14] = experiment: Half-life in plasma of Swiss albino mouse at 30 mg/kg, po; type: ADME, organism-based; design: dose 30 mg/kg, route oral; conditions: in vivo; in short: as §2
Plasma [15] = experiment: Free plasma concentration in Swiss albino mouse at 30 mg/kg, po after 24 hrs; type: ADME, organism-based; design: dose 30 mg/kg, route oral; conditions: in vivo
Brain [16] = experiment: Drug level in Swiss albino mouse brain at 30 mg/kg, po after 12 hrs; type: ADME, organism-based; design: dose 30 mg/kg, route oral; conditions: in vivo; in short: as §2
Plasma [17] = experiment: Free plasma concentration in Swiss albino mouse at 30 mg/kg, po after 1 hr; type: ADME, organism-based; design: dose 30 mg/kg, route oral; conditions: in vivo
Plasma [18] = experiment: Free plasma concentration in Swiss albino mouse at 30 mg/kg, po after 12 hrs; type: ADME, organism-based; design: dose 30 mg/kg, route oral; conditions: in vivo
Brain [19] = experiment: Tmax in brain of Swiss albino mouse at 30 mg/kg, po; type: ADME, organism-based; design: dose 30 mg/kg, route oral; conditions: in vivo; in short: as §2
[20] = Plasma concentration in Swiss albino mouse at 30 mg/kg, po after 1 hr; type: ADME, organism-based; design: dose 30 mg/kg, route oral; in short: as §2
[21] = Plasma protein binding in Swiss albino mouse at 30 mg/kg, po; type: ADME, organism-based; design: dose 30 mg/kg, route oral; conditions: read-out: PPB (converted)
[22] = Plasma concentration in Swiss albino mouse at 30 mg/kg, po after 0.25 hrs; type: ADME, organism-based; design: dose 30 mg/kg, route oral; in short: as §2
Brain [23] = experiment: Drug level in Swiss albino mouse brain at 30 mg/kg, po after 0.083 hr; type: ADME, organism-based; design: dose 30 mg/kg, route oral; conditions: in vivo
Plasma [24] = experiment: AUClast in plasma of Swiss albino mouse at 30 mg/kg, po; type: ADME, organism-based; design: time 0 - last, dose 30 mg/kg, route oral; conditions: in vivo; in short: as §2
Plasma [25] = experiment: AUC (infinity) in plasma of Swiss albino mouse at 30 mg/kg, po; type: ADME, organism-based; design: dose 30 mg/kg, route oral, time infinity; conditions: in vivo; in short: as §2
[26] = Plasma concentration in Swiss albino mouse at 30 mg/kg, po after 8 hrs; type: ADME, organism-based; design: dose 30 mg/kg, route oral; in short: as §2
Plasma [27] = experiment: Free plasma concentration in Swiss albino mouse at 30 mg/kg, po after 0.5 hr; type: ADME, organism-based; design: dose 30 mg/kg, route oral; conditions: in vivo
Brain [28] = experiment: AUClast in brain of Swiss albino mouse at 30 mg/kg, po; type: ADME, organism-based; design: time 0 - last, dose 30 mg/kg, route oral; conditions: in vivo; in short: as §2
[29] = Plasma concentration in Swiss albino mouse at 30 mg/kg, po after 4 hrs; type: ADME, organism-based; design: dose 30 mg/kg, route oral; in short: as §2
Brain [30] = experiment: Drug level in Swiss albino mouse brain at 30 mg/kg, po after 0.25 hr; type: ADME, organism-based; design: dose 30 mg/kg, route oral; conditions: in vivo; in short: as §2
[31] = target: Survival motor neuron protein (Homo sapiens) (UniProt Q16637); experiment: Activation of SMN in human fibroblast cells obtained from type 1 SMA patients assessed as protein punctuate bodies per 100 nuclei at 37 to 1000 nM relative to control; type: cell-based
Plasma [32] = experiment: Free plasma concentration in Swiss albino mouse at 30 mg/kg, po after 0.083 hr; type: ADME, organism-based; design: dose 30 mg/kg, route oral; conditions: in vivo
Plasma [33] = experiment: Free plasma concentration in Swiss albino mouse at 30 mg/kg, po after 0.25 hr; type: ADME, organism-based; design: dose 30 mg/kg, route oral; conditions: in vivo
Brain [34] = experiment: Drug level in Swiss albino mouse brain at 30 mg/kg, po after 4 hrs; type: ADME, organism-based; design: dose 30 mg/kg, route oral; conditions: in vivo; in short: as §2
Brain [35] = experiment: Drug level in Swiss albino mouse brain at 30 mg/kg, po after 24 hrs; type: ADME, organism-based; design: dose 30 mg/kg, route oral; conditions: in vivo; in short: as §2
Plasma [36] = experiment: Free plasma concentration in Swiss albino mouse at 30 mg/kg, po after 8 hrs; type: ADME, organism-based; design: dose 30 mg/kg, route oral; conditions: in vivo
[37] = Plasma concentration in Swiss albino mouse at 30 mg/kg, po after 12 hrs; type: ADME, organism-based; design: dose 30 mg/kg, route oral; in short: as §2
Brain [38] = experiment: AUC (infinity) in brain of Swiss albino mouse at 30 mg/kg, po; type: ADME, organism-based; design: time infinity, dose 30 mg/kg, route oral; conditions: in vivo; in short: as §2
Plasma [39] = experiment: Free plasma concentration in Swiss albino mouse at 30 mg/kg, po after 4 hrs; type: ADME, organism-based; design: dose 30 mg/kg, route oral; conditions: in vivo
Brain [40] = experiment: Drug level in Swiss albino mouse brain at 30 mg/kg, po after 1 hr; type: ADME, organism-based; design: dose 30 mg/kg, route oral; conditions: in vivo; in short: as §2
Brain [41] = experiment: Drug level in Swiss albino mouse brain at 30 mg/kg, po after 8 hrs; type: ADME, organism-based; design: dose 30 mg/kg, route oral; conditions: in vivo; in short: as §2
[42] = Plasma concentration in Swiss albino mouse at 30 mg/kg, po after 0.083 hrs; type: ADME, organism-based; design: dose 30 mg/kg, route oral
Brain [43] = experiment: Drug level in Swiss albino mouse brain at 30 mg/kg, po after 0.5 hr; type: ADME, organism-based; design: dose 30 mg/kg, route oral; conditions: in vivo; in short: as §2
Brain [44] = experiment: Cmax in brain of Swiss albino mouse at 30 mg/kg, po; type: ADME, organism-based; design: dose 30 mg/kg, route oral; conditions: in vivo; in short: as §2
Brain [45] = experiment: Half-life in brain of Swiss albino mouse at 30 mg/kg, po; type: ADME, organism-based; design: dose 30 mg/kg, route oral; conditions: in vivo; in short: as §2
Plasma [46] = experiment: Cmax in plasma of Swiss albino mouse at 30 mg/kg, po; type: ADME, organism-based; design: dose 30 mg/kg, route oral; conditions: in vivo; in short: as §2

Survival motor neuron protein (Homo sapiens), sequence (Q16637 whole entry): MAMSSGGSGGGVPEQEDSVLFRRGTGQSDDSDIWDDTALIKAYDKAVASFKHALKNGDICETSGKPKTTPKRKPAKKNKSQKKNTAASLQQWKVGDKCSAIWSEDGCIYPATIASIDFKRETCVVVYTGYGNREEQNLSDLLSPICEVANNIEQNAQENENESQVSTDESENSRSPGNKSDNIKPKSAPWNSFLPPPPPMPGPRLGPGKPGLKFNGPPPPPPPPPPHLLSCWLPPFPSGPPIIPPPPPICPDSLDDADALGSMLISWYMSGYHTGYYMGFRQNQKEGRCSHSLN

## NC(=O)C1CCN(c2ncc(-c3ccc4c(c3)OCCCO4)s2)CC1
[1]
  Activity: inactive
[2]
  IC50: 3200 nM
[3]
  Activity: 370%
[4]
  Activity: 0.038 µM
Caco-2 [5]
  Papp: 13.1 ×10⁻⁶ cm/s
Liver
  t1/2: 30 min
Caco-2 [6]
  Papp: 9.9 ×10⁻⁶ cm/s

## O=C(O)C1CCN(c2ncc(-c3ccc4c(c3)OCCCO4)s2)CC1
[7]
  concentration at 2 h: 16.6 µM
Plasma [8]
  Cp(f): 0.85 µM
Plasma [9]
  Tmax: 4.98 min
Brain [10]
  Drug uptake: 0.43 µmol/kg
[2]
  IC50: 5 nM
[11]
  Kp: 0.028
[12]
  concentration at 24 h: 4.36 µM
[13]
  concentration at 0.5 h: 41.1 µM
Plasma [14]
  t1/2: 670.8 min
Plasma [15]
  Cp(f): 0.22 µM
Brain [16]
  Drug uptake: 0.13 µmol/kg
Plasma [17]
  Cp(f): 1.07 µM
Plasma [18]
  Cp(f): 0.23 µM
Brain [19]
  Tmax: 15 min
[20]
  concentration at 1 h: 21 µM
[21]
  fraction unbound: 0.051
[22]
  concentration at 0.25 h: 41.7 µM
Brain [23]
  Drug uptake: 0.48 µmol/kg
Plasma [24]
  AUClast: 77768 ng·h/mL
[3]
  Activity: 325%
Plasma [25]
  AUC: 103094 ng·h/mL
[26]
  concentration at 8 h: 12.6 µM
Plasma [27]
  Cp(f): 2.1 µM
Brain [28]
  AUClast: 2167 ng·h/mL
[4]
  Activity: 0.012 µM
[29]
  concentration at 4 h: 10.8 µM
Brain [30]
  Drug uptake: 1.23 µmol/kg
Caco-2 [5]
  Papp: 33.8 ×10⁻⁶ cm/s
[31]
  Activity: 80%
Plasma [32]
  Cp(f): 2.26 µM
Plasma [33]
  Cp(f): 2.13 µM
Brain [34]
  Drug uptake: 0.36 µmol/kg
Brain [35]
  Drug uptake: 0.13 µmol/kg
Plasma [36]
  Cp(f): 0.64 µM
[37]
  concentration at 12 h: 4.57 µM
Brain [38]
  AUC: 3115 ng·h/mL
Liver
  t1/2: > 60 min
Plasma [39]
  Cp(f): 0.55 µM
Brain [40]
  Drug uptake: 0.59 µmol/kg
Brain [41]
  Drug uptake: 0.32 µmol/kg
[42]
  concentration at 0.083 h: 44.4 µM
Brain [43]
  Drug uptake: 1.14 µmol/kg
Brain [44]
  Cmax: 1.23 µmol/kg
Caco-2 [6]
  Papp: 44.1 ×10⁻⁶ cm/s
Brain [45]
  t1/2: 821.4 min
Plasma [46]
  Cmax: 44.4 µM

From ChEMBL document CHEMBL1821687, “Discovery, synthesis, and biological evaluation of novel SMN protein modulators” (J Med Chem, 2011)
